Experimental data published in ChEMBL document CHEMBL1151747, “Orally bioavailable isothioureas block function of the chemokine receptor CXCR4 in vitro and in vivo” (J Med Chem, 2008).

Legend:
Blood [1] = test: Inhibition of CXCL12-induced actin polymerization in human whole blood; assay type: functional, tissue-based
How it was run: (§1)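 EDTA whole blood (100 µL) is preincubated with inhibitor diluted in PBS for 10 min at room temperature. CXCL12 (100 nM final) is added for 25 s at ambient temperature. […] Neutrophil F-actin is read by flow cytometry.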

[2] = Drug level in Lewis rat blood at 30 mg/kg/day administered through osmotic pump for 5 days; assay type: ADME, organism-based; conditions: other: administered through osmotic pump, read-out: Drug uptake
How it was run: (§2)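 Lewis rats (n = 3) receive 30 mg/kg·d via osmotic pumps for 5 days. Blood is sampled on day 5 and analyzed ex vivo.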

Cytochrome P450 3A4 = Cytochrome P450 3A4 (Homo sapiens, UniProt P08684); test: Inhibition of CYP3A4; assay type: ADME
[3] = Half life in Lewis rat at 10 mg/kg, po; assay type: ADME, organism-based; parameters: dose 10 mg/kg, route oral; conditions: in vivo
[4] = biological target: T1, C-X-C chemokine receptor type 2 (Homo sapiens, UniProt P25025); test: Inhibition of CXCR2
T1 sequence (P25025 whole entry): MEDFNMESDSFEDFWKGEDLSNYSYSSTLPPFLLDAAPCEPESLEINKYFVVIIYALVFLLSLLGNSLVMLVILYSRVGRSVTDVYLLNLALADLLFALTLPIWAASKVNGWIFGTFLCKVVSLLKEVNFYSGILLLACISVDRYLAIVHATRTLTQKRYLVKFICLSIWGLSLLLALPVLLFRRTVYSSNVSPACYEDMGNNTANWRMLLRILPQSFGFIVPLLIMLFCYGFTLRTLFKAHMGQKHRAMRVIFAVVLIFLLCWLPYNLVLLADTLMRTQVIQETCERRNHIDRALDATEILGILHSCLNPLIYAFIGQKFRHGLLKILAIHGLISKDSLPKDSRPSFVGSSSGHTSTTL

Rattus norvegicus = test: Reduction in actin polymerization in Lewis rat blood at 30 mg/kg/day administered through osmotic pump for 5 days relative to control; assay type: functional; parameters: scale not given: the % may be the effect or the level left; how it was run: as §2
[5] = Solubility in pH 6.8 buffer; assay type: physicochemical
Cytochrome P450 1A2 = biological target: T2, Cytochrome P450 1A2 (Homo sapiens, UniProt P05177); test: Inhibition of CYP1A2; assay type: ADME
T2 sequence (P05177 whole entry): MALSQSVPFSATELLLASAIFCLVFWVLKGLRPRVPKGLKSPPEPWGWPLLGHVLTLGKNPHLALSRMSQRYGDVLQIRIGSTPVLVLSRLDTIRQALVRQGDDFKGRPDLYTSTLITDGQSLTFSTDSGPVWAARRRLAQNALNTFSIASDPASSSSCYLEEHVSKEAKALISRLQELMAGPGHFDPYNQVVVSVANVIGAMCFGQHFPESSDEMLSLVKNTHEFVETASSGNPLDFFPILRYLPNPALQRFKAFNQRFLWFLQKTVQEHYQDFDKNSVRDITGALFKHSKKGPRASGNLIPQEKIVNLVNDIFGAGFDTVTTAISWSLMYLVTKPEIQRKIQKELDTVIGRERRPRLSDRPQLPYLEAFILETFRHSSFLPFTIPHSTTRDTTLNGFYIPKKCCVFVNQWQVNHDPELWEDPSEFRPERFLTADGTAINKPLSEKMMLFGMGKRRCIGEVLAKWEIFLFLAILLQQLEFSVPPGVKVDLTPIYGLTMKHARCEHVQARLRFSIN

[6] = biological target: T3, C-C chemokine receptor type 9 (Homo sapiens, UniProt P51686); test: Inhibition of CCR9
T3 sequence (P51686 whole entry): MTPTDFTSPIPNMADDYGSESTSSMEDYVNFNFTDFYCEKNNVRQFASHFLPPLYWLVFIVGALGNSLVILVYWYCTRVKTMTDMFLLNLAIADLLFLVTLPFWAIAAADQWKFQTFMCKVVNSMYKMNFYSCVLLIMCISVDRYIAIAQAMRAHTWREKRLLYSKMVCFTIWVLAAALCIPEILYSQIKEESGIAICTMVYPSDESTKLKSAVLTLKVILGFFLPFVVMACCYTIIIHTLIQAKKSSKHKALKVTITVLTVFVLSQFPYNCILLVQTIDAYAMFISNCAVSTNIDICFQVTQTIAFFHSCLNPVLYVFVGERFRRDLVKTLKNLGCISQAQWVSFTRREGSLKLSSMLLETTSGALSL

[7] = biological target: C-C chemokine receptor type 5 (Homo sapiens, UniProt P51681); test: Inhibition of CCR5
[8] = Partition coefficient, log P of the compound; assay type: physicochemical; conditions: octanol/water
[9] = system: Human immunodeficiency virus 1; test: Antiviral activity against X4-tropic HIV1 3B assessed as inhibition of viral attachment; assay type: functional, organism-based; conditions: Human immunodeficiency virus 1, 3B
[10] = biological target: T4, C-X-C chemokine receptor type 4 (Homo sapiens, UniProt P61073); test: Displacement of [125I]CXCL12 from CXCR4 in human CEM cells; assay type: cell-based, CCRF-CEM
How it was run: (§3)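 Scintillation proximity assay. Membranes come from CEM cells (human CXCR4) or IR983F cells (rat CXCR4), prepared by homogenization in 20 mM HEPES, 1 mM EDTA pH 7.4 and stored at -80 °C. Nonspecific binding is defined with 400 nM unlabeled CXCL12. Incubation is 2 h at room temperature with shaking, then scintillation counting.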

[11] = biological target: T4, C-X-C chemokine receptor type 4; test: Activity at CXCR4 in human CEM cells assessed as inhibition of CXCL12-induced calcium mobilization; assay type: functional, cell-based, CCRF-CEM
How it was run: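 CEM cells are loaded with 4 µM Fluo-4 for 1 h at 37 °C, washed, then preincubated with antagonist for 2 h. Wells are run in quadruplicate on FLIPR.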

[12] = biological target: T5, C-C chemokine receptor type 4 (Homo sapiens, UniProt P51679); test: Inhibition of CCR4
T5 sequence (P51679 whole entry): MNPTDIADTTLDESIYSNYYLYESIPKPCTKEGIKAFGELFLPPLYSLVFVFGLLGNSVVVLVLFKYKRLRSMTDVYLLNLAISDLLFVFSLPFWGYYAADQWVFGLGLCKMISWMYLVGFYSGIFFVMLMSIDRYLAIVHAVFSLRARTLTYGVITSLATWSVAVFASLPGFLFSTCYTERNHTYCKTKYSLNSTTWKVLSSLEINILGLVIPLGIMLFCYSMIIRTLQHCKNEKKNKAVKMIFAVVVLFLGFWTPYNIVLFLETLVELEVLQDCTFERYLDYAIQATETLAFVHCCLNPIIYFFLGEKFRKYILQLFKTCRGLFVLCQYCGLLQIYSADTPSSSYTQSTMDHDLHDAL

[13] = biological target: T6, C-C chemokine receptor type 7 (Homo sapiens, UniProt P32248); test: Inhibition of CCR7
T6 sequence (P32248 whole entry): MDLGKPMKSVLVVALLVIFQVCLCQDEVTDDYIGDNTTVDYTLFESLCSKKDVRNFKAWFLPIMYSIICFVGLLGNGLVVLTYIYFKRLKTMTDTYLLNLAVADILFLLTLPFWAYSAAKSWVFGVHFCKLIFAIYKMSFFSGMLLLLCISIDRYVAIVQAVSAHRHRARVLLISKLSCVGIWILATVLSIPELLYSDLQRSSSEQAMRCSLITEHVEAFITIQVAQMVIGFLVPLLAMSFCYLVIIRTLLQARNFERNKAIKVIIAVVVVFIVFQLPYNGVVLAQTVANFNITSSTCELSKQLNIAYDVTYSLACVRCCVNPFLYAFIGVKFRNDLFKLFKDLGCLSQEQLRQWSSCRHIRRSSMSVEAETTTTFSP

[14] = Dissociation constant, pKa of the compound; assay type: physicochemical
[15] = Fraction unbound in rat serum; assay type: ADME, cell-free
[16] = Tmax in Lewis rat at 10 mg/kg, po; assay type: ADME, organism-based; parameters: dose 10 mg/kg, route oral; conditions: in vivo
Cytochrome P450 2C19 = Cytochrome P450 2C19 (Homo sapiens, UniProt P33261); test: Inhibition of CYP2C19; assay type: ADME
[17] = biological target: C-X-C chemokine receptor type 4 (Rattus norvegicus, UniProt O08565); test: Displacement of [125I]CXCL12 from CXCR4 in rat IR983F cells; assay type: cell-based; how it was run: as §3
[18] = Fraction unbound in human serum; assay type: ADME, cell-free
[19] = Intrinsic clearance in rat liver microsomes; assay type: ADME, Microsome
How it was run: (§4)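 Compound is incubated with human or rat liver microsomes; intrinsic clearance is given in µL min-1 mg-1.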

[20] = Intrinsic clearance in human liver microsomes; assay type: ADME, Microsome; how it was run: as §4
[21] = Solubility in pH 1.0 buffer; assay type: physicochemical
[22] = Distribution coefficient, log D of the compound; assay type: physicochemical; conditions: octanol/water
Cytochrome P450 2C9 = Cytochrome P450 2C9 (Homo sapiens, UniProt P11712); test: Inhibition of CYP2C9; assay type: ADME
[23] = Oral bioavailability in Lewis rat at 10 mg/kg; assay type: ADME, organism-based; conditions: in vivo
Blood [24] = test: Inhibition of CXCL12-induced actin polymerization in rat whole blood; assay type: functional, tissue-based; how it was run: as §1

T4 sequence (P61073 whole entry): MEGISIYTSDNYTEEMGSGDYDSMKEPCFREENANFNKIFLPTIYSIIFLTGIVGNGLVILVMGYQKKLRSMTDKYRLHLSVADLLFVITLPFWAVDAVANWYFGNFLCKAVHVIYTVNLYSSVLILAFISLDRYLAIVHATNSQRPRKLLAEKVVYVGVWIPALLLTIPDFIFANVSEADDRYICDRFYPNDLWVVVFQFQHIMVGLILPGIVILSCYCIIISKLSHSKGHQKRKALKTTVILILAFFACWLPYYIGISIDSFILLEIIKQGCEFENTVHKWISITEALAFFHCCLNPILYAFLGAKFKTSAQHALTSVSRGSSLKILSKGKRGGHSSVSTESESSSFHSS
C-X-C chemokine receptor type 4 (Rattus norvegicus, UniProt O08565), sequence (O08565 whole entry): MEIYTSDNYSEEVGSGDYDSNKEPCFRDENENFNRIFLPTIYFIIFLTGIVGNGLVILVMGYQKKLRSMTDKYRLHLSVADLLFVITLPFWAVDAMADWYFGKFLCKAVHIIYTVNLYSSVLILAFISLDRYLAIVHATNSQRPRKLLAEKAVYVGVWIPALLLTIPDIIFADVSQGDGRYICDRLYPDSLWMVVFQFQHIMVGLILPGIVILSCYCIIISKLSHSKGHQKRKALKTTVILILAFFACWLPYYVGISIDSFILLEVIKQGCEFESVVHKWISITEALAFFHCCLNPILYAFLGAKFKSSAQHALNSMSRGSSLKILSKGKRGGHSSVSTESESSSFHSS
C-C chemokine receptor type 5, sequence (P51681 whole entry): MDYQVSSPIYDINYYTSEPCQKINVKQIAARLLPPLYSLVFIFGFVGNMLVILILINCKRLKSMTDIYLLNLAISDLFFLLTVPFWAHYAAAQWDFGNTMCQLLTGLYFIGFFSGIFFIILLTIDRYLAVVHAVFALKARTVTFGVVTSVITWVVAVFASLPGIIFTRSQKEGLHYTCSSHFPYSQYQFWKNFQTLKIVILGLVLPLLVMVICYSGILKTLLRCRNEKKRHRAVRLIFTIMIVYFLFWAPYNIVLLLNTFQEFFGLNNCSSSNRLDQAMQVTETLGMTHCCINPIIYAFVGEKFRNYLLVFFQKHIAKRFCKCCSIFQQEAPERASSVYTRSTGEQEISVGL
Cytochrome P450 2C19, sequence (P33261 whole entry): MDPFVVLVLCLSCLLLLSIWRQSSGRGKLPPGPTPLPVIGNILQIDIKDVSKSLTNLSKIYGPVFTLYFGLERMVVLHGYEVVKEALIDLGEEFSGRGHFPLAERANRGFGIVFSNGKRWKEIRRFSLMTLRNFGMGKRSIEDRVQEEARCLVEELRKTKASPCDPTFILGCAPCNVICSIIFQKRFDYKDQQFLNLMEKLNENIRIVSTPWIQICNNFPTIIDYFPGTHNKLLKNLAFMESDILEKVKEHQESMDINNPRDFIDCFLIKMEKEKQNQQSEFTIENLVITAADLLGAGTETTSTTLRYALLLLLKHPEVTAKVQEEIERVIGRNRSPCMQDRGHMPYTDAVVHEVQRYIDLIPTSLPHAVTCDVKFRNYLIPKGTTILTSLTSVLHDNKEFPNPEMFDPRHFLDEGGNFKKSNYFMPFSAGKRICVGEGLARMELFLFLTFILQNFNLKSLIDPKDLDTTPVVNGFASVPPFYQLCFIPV
Cytochrome P450 3A4, sequence (P08684 whole entry): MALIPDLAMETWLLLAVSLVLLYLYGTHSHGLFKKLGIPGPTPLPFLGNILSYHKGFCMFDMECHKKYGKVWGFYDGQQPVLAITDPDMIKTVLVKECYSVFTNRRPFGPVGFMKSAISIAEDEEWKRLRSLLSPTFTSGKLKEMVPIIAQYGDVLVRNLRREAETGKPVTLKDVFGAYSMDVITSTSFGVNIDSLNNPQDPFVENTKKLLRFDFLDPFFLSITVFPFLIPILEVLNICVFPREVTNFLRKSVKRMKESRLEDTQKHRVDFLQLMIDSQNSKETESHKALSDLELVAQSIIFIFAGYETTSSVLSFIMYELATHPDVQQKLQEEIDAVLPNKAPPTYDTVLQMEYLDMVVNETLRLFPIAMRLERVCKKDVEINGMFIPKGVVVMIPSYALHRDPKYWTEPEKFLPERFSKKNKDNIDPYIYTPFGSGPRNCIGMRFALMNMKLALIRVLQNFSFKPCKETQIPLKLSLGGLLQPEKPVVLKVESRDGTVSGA
Cytochrome P450 2C9, sequence (P11712 whole entry): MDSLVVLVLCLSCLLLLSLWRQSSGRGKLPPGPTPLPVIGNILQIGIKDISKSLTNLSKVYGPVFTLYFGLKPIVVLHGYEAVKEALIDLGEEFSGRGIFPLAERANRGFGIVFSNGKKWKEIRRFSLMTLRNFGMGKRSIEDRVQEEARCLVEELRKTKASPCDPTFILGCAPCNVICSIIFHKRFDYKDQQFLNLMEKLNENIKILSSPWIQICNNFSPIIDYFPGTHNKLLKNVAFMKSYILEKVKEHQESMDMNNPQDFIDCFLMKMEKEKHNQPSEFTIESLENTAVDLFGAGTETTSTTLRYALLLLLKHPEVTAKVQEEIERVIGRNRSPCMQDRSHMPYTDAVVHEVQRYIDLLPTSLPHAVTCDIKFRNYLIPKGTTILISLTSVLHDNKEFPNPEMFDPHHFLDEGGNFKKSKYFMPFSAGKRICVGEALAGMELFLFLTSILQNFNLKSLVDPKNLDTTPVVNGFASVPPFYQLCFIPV

Structure (SMILES): C1=C(CS/C(=N\C2CCCCC2)NC2CCCCC2)N2CCN=C2S1
- IC50 (Blood [1]): 32 nM
- concentration at 120 h [2]: 1000 nM
- IC50 (Cytochrome P450 3A4): 3860 nM
- half-life [3]: 7.2 h
- IC50 [4]: > 3000 nM
- Activity (Rattus norvegicus): >80%
- solubility [5]: > 5000 µg/mL
- IC50 (Cytochrome P450 1A2): > 10000 nM
- IC50 [6]: > 3000 nM
- IC50 [7]: > 3000 nM
- logP [8]: 3.5
- IC50 [9]: 40 nM
- IC90 [9]: 720 nM
- IC50 [10]: 48 nM
- IC50 [11]: 11 nM
- IC50 [12]: > 3000 nM
- IC50 [13]: > 3000 nM
- pKa [14]: 7.7
- fraction unbound [15]: 0.54
- Tmax [16]: 0.5 h
- IC50 (Cytochrome P450 2C19): > 10000 nM
- IC50 [17]: 55 nM
- fraction unbound [18]: 0.29
- microsomal CLint [19]: 411 µL/min/mg
- microsomal CLint [20]: 51 µL/min/mg
- solubility [21]: > 5000 µg/mL
- logD [22]: -0.2
- IC50 (Cytochrome P450 2C9): > 10000 nM
- bioavailability [23]: 14%
- IC50 (Blood [24]): 86 nM
